In ChEMBL document CHEMBL1124174, “Substituted benzamides. 1. Potential nondopaminergic antagonists of chemotherapy-induced nausea and emesis” (J Med Chem, 1988):
Values joined by “and” are separate entries in the source; they are usually repeats but may differ in a detail not shown here. Identical values can stand only once.

Legend:
[1] = biological target: D(2) dopamine receptor (Canis lupus familiaris) (UniProt Q9GJU1); experiment: In vivo antagonism activity against dopamine D2 receptor was measured as emesis in dog when administered subcutaneously; format: functional, organism-based
Chain of D(2) dopamine receptor (Canis lupus familiaris) (Q9GJU1 whole entry): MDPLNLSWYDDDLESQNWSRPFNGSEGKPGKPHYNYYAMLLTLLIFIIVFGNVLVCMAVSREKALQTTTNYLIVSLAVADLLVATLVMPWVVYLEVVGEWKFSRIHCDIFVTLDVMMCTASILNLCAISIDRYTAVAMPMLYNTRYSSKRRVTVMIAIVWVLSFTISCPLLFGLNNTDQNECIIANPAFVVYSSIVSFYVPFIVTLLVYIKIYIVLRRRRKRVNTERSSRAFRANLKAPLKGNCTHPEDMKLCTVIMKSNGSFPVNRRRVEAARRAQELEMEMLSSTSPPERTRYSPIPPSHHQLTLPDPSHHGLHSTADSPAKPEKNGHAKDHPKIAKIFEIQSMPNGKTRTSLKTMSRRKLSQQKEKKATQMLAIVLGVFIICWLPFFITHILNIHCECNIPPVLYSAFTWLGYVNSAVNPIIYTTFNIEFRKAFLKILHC

[2] = test system: Canis familiaris; experiment: In vivo antagonism of cisplatin-induced emesis in dog measured as emetic episodes, twice the dose of 3 mg/kg in 2 dogs; format: functional, Canis lupus familiaris
Outline: (§1)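 Nonfasted mature male or female beagles were dosed sc twice, 30 min before and 120 min after cisplatin (3 mg/kg iv; 3 mg/mL in warm 0.9% saline, used immediately). Emesis was observed up to 5 h; events within 2 min counted as one episode. Results were given as mean emetic episodes and % protection versus a dynamic control (historical and concurrent saline means pooled). t test versus saline.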

[3] = biological target: D(2) dopamine receptor (Rattus norvegicus, UniProt P61169); experiment: In vitro antagonistic activity against Dopamine receptor D2 was evaluated for the inhibition of [3H]spiperone binding
Chain of D(2) dopamine receptor (P61169 whole entry): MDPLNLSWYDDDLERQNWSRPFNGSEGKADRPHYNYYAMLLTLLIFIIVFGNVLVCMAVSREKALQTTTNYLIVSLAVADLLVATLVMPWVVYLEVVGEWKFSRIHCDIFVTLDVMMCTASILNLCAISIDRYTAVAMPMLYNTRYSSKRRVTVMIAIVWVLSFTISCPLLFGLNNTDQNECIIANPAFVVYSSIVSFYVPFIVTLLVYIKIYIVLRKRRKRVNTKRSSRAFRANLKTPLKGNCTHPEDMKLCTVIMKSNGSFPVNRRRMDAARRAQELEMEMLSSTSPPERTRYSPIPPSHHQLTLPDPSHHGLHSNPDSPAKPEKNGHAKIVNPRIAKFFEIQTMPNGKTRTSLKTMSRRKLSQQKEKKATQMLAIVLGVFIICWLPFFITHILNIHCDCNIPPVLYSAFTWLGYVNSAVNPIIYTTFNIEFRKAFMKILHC
Outline: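 Rat striatal membranes were prepared by differential centrifugation in 50 mM Tris pH 7.4 at 4 °C. Membrane protein (10 mg) was incubated 15 min at 37 °C with 0.1 nM [3H]spiperone and varying competitor concentrations. Buffer: 50 mM Tris HCl pH 7.5, 0.1% ascorbic acid, pargyline, 120 mM NaCl, 5 mM KCl, 2 mM CaCl2, 1 mM MgCl2. (+)-Butaclamol defined nonspecific binding. Bound ligand was collected by filtration and scintillation counted. IC50 by log-logit regression.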

[4] = test system: Canis familiaris; experiment: In vivo antagonism of cisplatin-induced emesis in dog measured as percentage protection for twice the dose of 3 mg/kg in 2 dogs; format: functional, Canis lupus familiaris; outline: as §1
[5] = test system: Mustela putorius furo; experiment: In vivo antagonism of cisplatin-induced emesis in ferret measured as emetic episodes, twice the dose of 3 mg/kg and in 3 ferrets; format: functional
Outline: (§2)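 Nonfasted castrated male Fitch ferrets (1–1.5 kg) had jugular catheters implanted ≥48 h earlier under anesthesia. Compounds or saline were given iv twice, 5 min before and 90 min after cisplatin (12 mg/kg iv; 12 mg/mL in warm 0.9% saline). Emesis was observed up to 4 h; events within 1 min counted as one episode. Results were given as mean emetic episodes and % protection versus a pooled historical/concurrent control. t test versus saline.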

[6] = test system: Mustela putorius furo; experiment: In vivo antagonism of cisplatin-induced emesis in ferret measured as percentage protection for twice the dose of 3 mg/kg and in 3 ferrets; format: functional; outline: as §2
[7] = biological target: D(2) dopamine receptor (Rattus norvegicus) (UniProt P61169); experiment: In vivo antagonism activity against D2 receptor was measured as stereotypy in rat when administered subcutaneously; format: functional, organism-based
Chain of D(2) dopamine receptor (Rattus norvegicus) (P61169 whole entry): as above
Outline: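 Male Long Evans rats (275 g) were dosed sc in dilute aqueous HCl (pH 4.5-5.5) 30 min before apomorphine (1 mg/kg sc).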

[8] = biological target: D(2) dopamine receptor (Rattus norvegicus) (UniProt P61169); experiment: In vivo antagonistic activity against dopamine D2 receptor was measured as catalepsy in rat when administered subcutaneously; format: functional, organism-based
Outline: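 Male Long Evans rats (275 g) received graded sc doses in dilute aqueous HCl (pH 4.5-5.5). They were observed 180 min for catalepsy, scored when the animal stayed stationary ≥15 s on a four-cork template.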

[9] = test system: Canis familiaris; experiment: In vivo antagonism of cisplatin-induced emesis in dog measured as emetic episodes, twice the dose of 6 mg/kg in 2 dogs; format: functional, Canis lupus familiaris; outline: as §1
[10] = test system: Canis familiaris; experiment: In vivo antagonism of cisplatin-induced emesis in dog measured as percentage protection for twice the dose of 6 mg/kg in 2 dogs; format: functional, Canis lupus familiaris; outline: as §1
[11] = test system: Canis familiaris; experiment: In vivo antagonism of cisplatin-induced emesis in dog measured as emetic episodes, twice the dose of 0.3 mg/kg in 2 dogs; format: functional, Canis lupus familiaris; outline: as §1
[12] = test system: Canis familiaris; experiment: In vivo antagonism of cisplatin-induced emesis in dog measured as emetic episodes, twice the dose of 1 mg/kg in 2 dogs; format: functional, Canis lupus familiaris; outline: as §1
[13] = test system: Canis familiaris; experiment: In vivo antagonism of cisplatin-induced emesis in dog measured as percentage protection for twice the dose of 1 mg/kg in 2 dogs; format: functional, Canis lupus familiaris; outline: as §1
[14] = test system: Mustela putorius furo; experiment: In vivo antagonism of cisplatin-induced emesis in ferret measured as emetic episodes, twice the dose of 1 mg/kg and in 3 ferrets; format: functional; outline: as §2
[15] = test system: Mustela putorius furo; experiment: In vivo antagonism of cisplatin-induced emesis in ferret measured as percentage protection for twice the dose of 1 mg/kg and in 3 ferrets; format: functional; outline: as §2
[16] = test system: Canis familiaris; experiment: In vivo antagonism of cisplatin-induced emesis in dog measured as percentage protection for twice the dose of 0.3 mg/kg in 2 dogs; format: functional, Canis lupus familiaris; outline: as §1
[17] = test system: Mustela putorius furo; experiment: In vivo antagonism of cisplatin-induced emesis in ferret measured as percentage protection for twice the dose of 0.3 mg/kg and in 3 ferrets; format: functional; outline: as §2
[18] = test system: Mustela putorius furo; experiment: In vivo antagonism of cisplatin-induced emesis in ferret measured as emetic episodes, twice the dose of 0.3 mg/kg and in 3 ferrets; format: functional; outline: as §2

IC50 [3]	ED50 [7]	SMILES	ED50 [1]	Emetic episodes [2]	Protection [4]	Emetic episodes [5]	Protection [6]	ED50 [8]	Emetic episodes [9]	Protection [10]	Emetic episodes [11]	Emetic episodes [12]	Protection [13]	Emetic episodes [14]	Protection [15]	Protection [16]	Protection [17]	Emetic episodes [18]	Protection ([17]; 0.3 mg/kg)
> 1000 nM	> 40 mg/kg	C=C(C)COc1cc(N)c(Cl)cc1C(=O)NCCN(CC)CC	> 3 mg/kg	4	68%	2.3	70%	> 40 mg/kg	–	–	–	–	–	–	–	–	–	–	–
> 1000 nM	> 40 mg/kg	CCN(CC)CC/N=C(\NOC)c1cc(Cl)c(N)cc1OC	> 1 mg/kg	–	–	8.3	0%	> 40 mg/kg	8.5	34%	–	–	–	–	–	–	–	–	–
> 1000 nM	> 40 mg/kg	CCC(Oc1cc(N)c(Cl)cc1C(=O)NCCN(CC)CC)C(C)=O (configuration not stated)	> 3 mg/kg	–	–	–	–	> 40 mg/kg	–	–	3	0.5	96%	2.3	68%	–	–	–	–
> 1000 nM	> 40 mg/kg	CCN(CC)CCNC(=O)c1cc(Cl)c(N)cc1OCC(=O)C(C)C	> 3 mg/kg	–	–	–	–	> 40 mg/kg	–	–	3	–	–	4	44%	44%	–	–	–
> 1000 nM	> 40 mg/kg	CCN(CC)CCNC(=O)c1cc(Cl)c(N)cc1OC1CCCC[C@H]1O (some centres not stated)	–	–	–	2.7	64%	> 40 mg/kg	–	–	4.5	0	100%	–	–	64%	–	–	–
> 1000 nM	> 40 mg/kg	CCN(CC)CCNC(=O)c1cc(Cl)c(N)cc1OC1CCCC[C@H]1OC (some centres not stated)	> 3 mg/kg	–	–	1.3	82%	> 40 mg/kg	–	–	3.5	0	100%	1.7	49%	70%	77%	3.7	–
> 1000 nM	> 40 mg/kg	CCN(CC)CCNC(=O)c1cc(Cl)c(N)cc1OCC(C)O (configuration not stated)	> 3 mg/kg	–	–	1	86%	> 40 mg/kg	–	–	3	0	100%	4.5	36%	68%	–	–	–
> 1000 nM	> 40 mg/kg	CCCOc1cc(N)c(Cl)cc1C(=O)NCCN(CC)CC	> 3 mg/kg	–	–	2	70%	> 40 mg/kg	8	40%	–	–	–	–	–	–	–	–	–
> 1000 nM	> 40 mg/kg	CCCC(=O)COc1cc(N)c(Cl)cc1C(=O)NCCN(CC)CC	> 3 mg/kg	–	–	–	–	> 40 mg/kg	–	–	2	–	–	0.7	90%	84%	–	–	–
> 1000 nM	> 40 mg/kg	CCC(=O)COc1cc(N)c(Cl)cc1C(=O)NCCN(CC)CC	> 3 mg/kg	–	–	0.7	90%	> 40 mg/kg	–	–	3	0	100%	–	–	–	0%	7.3	–
> 1000 nM	> 40 mg/kg	CCN(CC)CCN1C(=O)c2cc(Cl)c(N)cc2OC(C)=C1C	> 3 mg/kg	–	–	–	–	> 40 mg/kg	–	–	7.5	–	–	–	–	37%	–	–	95% and 67%
